SR-BI uptake up = enhances SR-BI lipid uptake from DiI-HDL; CHO ldlA[mSR-BI] cells, DiI-HDL uptake fluorescence, 3 h; 100 = double the neutral-control signal; activation, % at 12.5 µM; 320,000 tested, 0.096% active;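 active = mean replicate activation of at least 60% and every replicate at or above 60%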;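 note: 0% = median plate neutral-control signal and 100% = twice that signal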
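Material: SR-BI-overexpressing, LDLR-lacking CHO cells | Dosing: Single compound concentration, delivered by pin transfer | Probe or stimulus: Labelled HDL, 10 µg/mL | Signal: Bottom-read cell fluorescence after medium removal, ex 550/em 595 nm | Schedule: 3 h, 37 °C | Evaluation: HDL uptake via cellular fluorescence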
Lipid droplet = hepatic lipid droplet formation modulation; AML12 mouse hepatocytes, oleate lipid droplets, BODIPY imaging; inhibition, % at 6.5 µM; 240,000 tested, 0.4% active; AID 1656;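 active = lipid droplet intensity inhibited by at least 50%, with more than 500 cells counted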
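System: AML12 hepatocytes (mouse). Probe or stimulus: oleic acid at 100 µM to induce lipid droplet formation. Times: overnight treatment with compound plus oleate. Detection: Image-based BODIPY and DAPI two-channel analysis. Evaluation: percent inhibition of filter-corrected integrated lipid droplet intensity per well.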
Yeast superoxide = caloric restriction mimetics inhibiting age-related superoxide in yeast | S. cerevisiae aged cells, superoxide DHE fluorescence; active compounds read low | superoxide response (% of plate mean), % at 10 µM | 330,000 tested, 0.18% active | AID 2690;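 active = superoxide response under a set limit, about three screen SD below normal, cut at about 65% in these data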;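 note: yeast aged for seven days with compound at 30 °C before DHE staining; 100% = average MFI of all compound-treated wells on the plate with controls excluded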
SR-BI HDL uptake = inhibitors of mouse SR-BI mediated HDL lipid uptake; Q61009; 320,000 tested, 0.96% active; inhibition, % at 12.5 µM; AID 488896; ldlA[mSR-BI] CHO cells, DiI-HDL uptake fluorescence, 3 h;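 active = mean replicate inhibition of at least 70% and a set share of replicates each scoring 70 or more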;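 note: 0% = median of neutral control wells and 100% = median of positive control wells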
SMARCA2 act = increases SMARCA2 function in MMTV reporter cells. MG213 cells, MMTV-luciferase reporter, dexamethasone, overnight. activation, % at 9.1 µM. 370,000 tested, 1% active; in the data active = activation above about 7.8%;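 note: 0% = vehicle wells and 100% = reference activator wells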
AHR act = activates the human aryl hydrocarbon receptor | AHR-responsive luciferase reporter cells, luminescence | activation, % at 5 µM | 320,000 tested, 2.5% active; in the data active = activation above about 47%;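 note: 0% = vehicle wells and 100% = reference agonist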
AHR act confirm = human AHR activation, confirmation; shares compounds with AHR act; human cells, AHR-responsive luciferase reporter, luminescence; activation, % at 9 µM; 2,300 tested, 87% active; AID 2845; in the data active = activation above about 49%;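 note: HepG2 hepatoma cells carrying a DRE-driven firefly luciferase reporter; 0% = vehicle wells and 100% = reference agonist wells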
PXR act counter = PXR activation, counter-screen for AHR activators | cell-based PXR reporter, luciferase luminescence | 2,300 tested, 88% active | activation, % at 11.6 µM | shares compounds with AHR act; in the data active = activation above about 11%;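 note: human hepatoma DPX-2 cells expressing full-length human PXR; 0% = DMSO and 100% = reference agonist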
Target sequence (O75469 whole entry, looked up): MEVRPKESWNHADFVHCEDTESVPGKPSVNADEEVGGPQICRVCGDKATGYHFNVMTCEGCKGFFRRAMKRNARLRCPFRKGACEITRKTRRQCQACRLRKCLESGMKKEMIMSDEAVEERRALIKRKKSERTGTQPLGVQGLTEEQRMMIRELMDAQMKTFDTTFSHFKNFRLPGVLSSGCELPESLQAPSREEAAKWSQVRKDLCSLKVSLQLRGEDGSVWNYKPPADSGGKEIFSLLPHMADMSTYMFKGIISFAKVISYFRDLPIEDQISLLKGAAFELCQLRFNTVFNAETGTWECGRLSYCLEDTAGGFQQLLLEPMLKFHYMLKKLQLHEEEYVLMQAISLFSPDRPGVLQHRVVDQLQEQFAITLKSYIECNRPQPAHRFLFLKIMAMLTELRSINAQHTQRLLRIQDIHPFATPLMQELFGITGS
An asterisk follows results filed as active. A selection: hits, their analogues and other compounds. The true share with any hit is near 4.3%.

`CC(=O)Nc1cccc(N/C(N)=N/c2nc(C)cc(C)n2)c1` gave SR-BI uptake up 10, Lipid droplet -3, Yeast superoxide 98, SR-BI HDL uptake -10, SMARCA2 act -2 and AHR act 46.
For Cc1ccc(NC(=O)C2CCN(c3nnc(-n4cccc4)s3)CC2)c(C)c1 the results were SMARCA2 act -6.
Cc1ccc2nc3c(cc2c1)c(NC(=O)c1cccnc1)nn3C was read as SR-BI uptake up inconclusive, Lipid droplet 8, Yeast superoxide 102, SR-BI HDL uptake -74, SMARCA2 act 1, AHR act 107*, AHR act confirm 118* and PXR act counter 25*.
O=C(N/N=C/C1CC2CCC1C2)c1c[nH]c2ccccc12 (stereo unspecified) was read as SR-BI uptake up 20, Lipid droplet -31, Yeast superoxide 83, SR-BI HDL uptake -20, SMARCA2 act 5, AHR act 87*, AHR act confirm 19 and PXR act counter 5.
CCOc1ccc(NC(=O)c2cc3ccccc3cc2OC)cc1 was read as SR-BI uptake up -65, Lipid droplet 1, Yeast superoxide 106, SR-BI HDL uptake 65, SMARCA2 act 8, AHR act 83* and AHR act confirm 91*.
For O=c1oc(CCCO)cc2ccc(C#Cc3cccnc3)cc12 the results were SR-BI uptake up -3, Yeast superoxide 90, SR-BI HDL uptake 3, SMARCA2 act 5, AHR act 88*, AHR act confirm 76* and PXR act counter 18*.
For Cc1[nH]c2ccccc2c1C(=O)/C=C/c1ccccc1Cl the results were SR-BI uptake up -29, Lipid droplet -22, Yeast superoxide 91, SR-BI HDL uptake 29, SMARCA2 act -1, AHR act 147*, AHR act confirm 123* and PXR act counter 72*.
Screening Cc1cccc(C)c1OCc1nc2ccccc2c(=O)n1/N=C/c1c[nH]c2ccccc12 returned SR-BI uptake up 11, Lipid droplet 30, Yeast superoxide 91, SR-BI HDL uptake -11, SMARCA2 act -3, AHR act 102*, AHR act confirm 32 and PXR act counter 112*.
Screening Cc1cc(NS(=O)(=O)c2ccc(NC(=O)CSc3nnc(-c4cccnc4)n3-c3ccccc3)cc2)nc(C)n1 returned SMARCA2 act -3.
O=C(C1CCCN(S(=O)(=O)c2ccccc2[N+](=O)[O-])C1)N1CCN(Cc2ccccc2)CC1 (stereo unspecified) was read as SMARCA2 act -2.
`Cc1cc(C)n(-c2nc3c(c(=O)[nH]c(=O)n3C)n2CCc2ccccc2)n1` gave SR-BI uptake up -1, Lipid droplet -6, Yeast superoxide 98, SR-BI HDL uptake 1, SMARCA2 act 1, AHR act 133*, AHR act confirm 84* and PXR act counter 67*.
Screening O=C(Nc1ccc(Cl)cn1)c1ccc(COc2ccccc2Br)o1 returned SR-BI uptake up 5, Lipid droplet 9, Yeast superoxide 94, SR-BI HDL uptake -5, SMARCA2 act 5 and AHR act 7.
`Cc1cccc(-c2nnc(NC(=O)c3ccco3)s2)c1` gave SR-BI uptake up 13, Lipid droplet -16, Yeast superoxide 109, SR-BI HDL uptake -13, SMARCA2 act 0, AHR act 164*, AHR act confirm 129* and PXR act counter 54*.
`CCCC[C@H](C(=O)N(CC)c1ccccc1)[C@@H](O)c1ccc(Cl)cc1` gave SMARCA2 act -3.
Screening CCCc1c(C(=O)Nc2ccc(F)cc2F)cnn1-c1ccccc1 returned SR-BI uptake up 6, Lipid droplet 8, Yeast superoxide 92, SR-BI HDL uptake -6, SMARCA2 act -8, AHR act 83*, AHR act confirm 91* and PXR act counter 71*.
Screening Brc1cccc(-c2nnc(-c3ccccc3)o2)c1 returned SR-BI uptake up 17, Lipid droplet 23, Yeast superoxide 93, SR-BI HDL uptake -17, SMARCA2 act -1, AHR act 121*, AHR act confirm 134* and PXR act counter 28*.
Screening Cn1c(NC(=O)CCc2ccccc2)cc(=O)n(C)c1=O returned SR-BI uptake up -6, Yeast superoxide 89, SR-BI HDL uptake 6, SMARCA2 act 6, AHR act 149*, AHR act confirm 109* and PXR act counter 24*.
For O=C(Nc1ccc(Br)cc1F)c1cccnc1 the results were SR-BI uptake up 5, Lipid droplet 4, Yeast superoxide 104, SR-BI HDL uptake -5, SMARCA2 act -2, AHR act 126*, AHR act confirm 60* and PXR act counter 26*.
`COc1cc(NC(=O)c2ccc(C)cc2C)ccc1NC(=O)c1cc2ccccc2o1` gave SR-BI uptake up -66, Lipid droplet -4, Yeast superoxide 112, SR-BI HDL uptake 66, SMARCA2 act -2 and AHR act 3.
Screening Cc1ccsc1/C=C1\SC(N)=NC1=O returned SR-BI uptake up 21, Yeast superoxide 95, SR-BI HDL uptake -21, SMARCA2 act 3 and AHR act 7.
Screening COCCCNC(=O)C[C@@H]1C(=O)N(CCc2ccc(Cl)cc2)C2=CCCCC[C@]21C(=O)OC returned SMARCA2 act 0.
`COc1cc(/C=N/NC(=O)c2cccnc2)cc2c1OCO2` gave SR-BI uptake up -4, Lipid droplet -4, Yeast superoxide 82, SR-BI HDL uptake 4, SMARCA2 act 0, AHR act 88* and AHR act confirm 78*.
For CCCCCCCCN1C(=O)[C@@H](CC(=O)NCc2cccc(C(F)(F)F)c2)C[C@@]2(C(=O)OC)C1=C[C@H](COCc1ccccc1)O[C@@H]2C the results were SMARCA2 act -2.
Screening Fc1ccc(Cn2ccc3ccc(-c4ccc5ccn(Cc6ccccc6)c5c4)cc32)cc1 returned SMARCA2 act -1.
`O=C(Nc1ccc(N2CCCC2)cc1)c1ccccc1[N+](=O)[O-]` gave SR-BI uptake up -8, Lipid droplet 6, Yeast superoxide 94, SR-BI HDL uptake 8, SMARCA2 act -1 and AHR act 5.
Screening O=C(NCC1CCN(C(=O)C(=O)c2cccs2)CC1)c1cccnc1 returned SMARCA2 act -5.
